Measured values: ChEMBL document CHEMBL3272298, “Use of adenine nucleotide derivatives to assess the potential of exo-active-site-directed reagents as species- or isozyme-specific enzyme inactivators. 2. Isozyme-specific inactivation of a mammalian enzyme and its significance in the possible design of fetal isozyme targeted antineoplastic agents” (J Med Chem, 1978)
pKd: −log10 of the molar value. Active and inactive are the calls of the source. The rule behind the calls is not given here.

Columns and labels:
[1] = species: Rattus norvegicus; test: Inactivation of Sprague-Dawley rat pyruvate kinase K using PEP as substrate at 5 mM at pH 7 after 8 hrs by spectrophotometric analysis
Summary of the method: (§1)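 Electrofocused isozymes, at tenfold (M) or twofold (L, K) assay level, exposed at pH 7.0 and 22 °C to Mg salts of the analogues. Medium: triethanolamine buffer with MgCl2, KCl, NADH, fructose diphosphate and lactate dehydrogenase, no ADP or PEP. Exposure was 8 h at 5 mM, or up to 10 mM for the liver isozyme; M controls were followed to 24 h. Timed aliquots were assayed by the coupled LDH method at 340 nm with 0.373 mM ADP, against controls lacking analogue.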

[2] = biological target: Pyruvate kinase PKM (Rattus norvegicus) (UniProt P11980); test: Inactivation of Sprague-Dawley rat pyruvate kinase M using PEP as substrate at 5 mM at pH 7 after 8 hrs by spectrophotometric analysis; summary of the method: as §1
[3] = biological target: Pyruvate kinase PKLR (Rattus norvegicus) (UniProt P12928); test: Inactivation of Sprague-Dawley rat pyruvate kinase L using PEP as substrate at 5 mM at pH 7 after 8 hrs by spectrophotometric analysis; summary of the method: as §1
[4] = Retardation factor of the compound using 1-butanol-acetic acid-water as solvent system by paper chromatography; assay type: physicochemical; settings: buffer
[5] = biological target: Pyruvate kinase PKM (Rattus norvegicus) (UniProt P11980); test: Activity at Sprague-Dawley rat pyruvate kinase M assessed as initial enzyme reaction velocity at 0.21 mM by spectrophotometric analysis relative to ADP
Summary of the method: (§2)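 Isozymes K, L and M from male Sprague-Dawley rat kidney, liver and muscle, partially purified by electrofocusing and dialyzed. Assay in 0.05 M triethanolamine-HCl pH 7.0 with 5 mM MgCl2, 67 mM KCl, 0.56 mM phosphoenolpyruvate, 0.4 mM NADH, 10 μM fructose 1,6-diphosphate, 0.21 mM nucleotide and lactate dehydrogenase. After 5 min preincubation, the nucleotide starts the reaction. Initial rate at 340 nm, 22 °C, expressed relative to ADP (100).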

[6] = biological target: Pyruvate kinase PKLR (Rattus norvegicus) (UniProt P12928); test: Activity at Sprague-Dawley rat pyruvate kinase L assessed as initial enzyme reaction velocity at 0.21 mM by spectrophotometric analysis relative to ADP; summary of the method: as §2
[7] = biological target: Pyruvate kinase PKLR (Rattus norvegicus) (UniProt P12928); test: Inactivation of Sprague-Dawley rat pyruvate kinase L using PEP as substrate at 10 mM at pH 7 after 8 hrs by spectrophotometric analysis; summary of the method: as §1
[8] = biological target: T1, Pyruvate kinase PKLR (Rattus norvegicus, UniProt P12928); test: Binding affinity to Sprague-Dawley rat pyruvate kinase L assessed as apprent enzyme-inhibitor dissociation constant using PEP as substrate by spectrophotometric analysis; settings: read-out: Kd(app)
Summary of the method: (§3)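 Liver isozyme incubated at 22 °C with Mg salt of the analogue at 3.0–10.0 mM in triethanolamine buffer with MgCl2, KCl, NADH, fructose diphosphate and lactate dehydrogenase, without ADP or PEP. Aliquots taken over time and assayed at 340 nm with 0.373 mM ADP. Pseudo-first-order inactivation half-times were derived, with t1/2 extrapolated to infinite inhibitor level, and apparent K from the rate-saturation analysis.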

[9] = biological target: Pyruvate kinase PKLR (Rattus norvegicus) (UniProt P12928); test: Inactivation of Sprague-Dawley rat pyruvate kinase L using PEP as substrate at 5 mM at pH 7 after 8 hrs by spectrophotometric analysis in presence of 5 mM ADP
Summary of the method: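 Liver isozyme exposed to 5 mM Mg-analogue together with 5 mM ADP for 8 h at 22 °C, pH 7.0, in triethanolamine/MgCl2/KCl medium. Remaining activity was measured in timed aliquots by the LDH-coupled 340 nm assay with 0.373 mM ADP.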

[10] = Drug metabolism assessed as Sprague-Dawley rat pyruvate kinase K-mediated drug conversion; assay type: ADME
Summary of the method: (§4)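 Each isozyme preparation (K, L, M) incubated with the analogue under inactivation conditions: pH 7.0, 22 °C, triethanolamine buffer with MgCl2 and KCl. Conversion of the analogue to other compounds checked by paper electrophoresis at pH 3.5.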

[11] = biological target: Pyruvate kinase PKLR (Rattus norvegicus) (UniProt P12928); test: Half life for inactivation of Sprague-Dawley rat pyruvate kinase L using PEP as substrate by spectrophotometric analysis; summary of the method: as §3
[12] = biological target: Pyruvate kinase PKM (Rattus norvegicus, UniProt P11980); test: Drug metabolism assessed as Sprague-Dawley rat pyruvate kinase M-mediated drug conversion; assay type: ADME; summary of the method: as §4
[13] = species: Rattus norvegicus; test: Activity at Sprague-Dawley rat pyruvate kinase K assessed as initial enzyme reaction velocity at 0.21 mM by spectrophotometric analysis relative to ADP; summary of the method: as §2
[14] = biological target: Pyruvate kinase PKLR (Rattus norvegicus) (UniProt P12928); test: Inactivation of Sprague-Dawley rat pyruvate kinase L using PEP as substrate at 7 mM pretreated with pyruvate kinase M measured for 4 hrs by spectrophotometric analysis
Summary of the method: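 Muscle isozyme first exposed to the analogue (7 mM) under the usual inactivation conditions at 22 °C, then liver isozyme added. Liver isozyme inactivation was followed over 4 h by the LDH-coupled 340 nm assay.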

[15] = species: Rattus norvegicus; test: Inactivation of Sprague-Dawley rat pyruvate kinase K using PEP as substrate at 7 mM pretreated with pyruvate kinase L by spectrophotometric analysis
[16] = biological target: Pyruvate kinase PKM (Rattus norvegicus) (UniProt P11980); test: Inactivation of Sprague-Dawley rat pyruvate kinase M using PEP as substrate at 7 mM pretreated at 22 degC for 2 hrs with pyruvate kinase L measured for 3.5 hrs by spectrophotometric analysis
Summary of the method: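 Liver isozyme treated with the analogue (7 mM) for 2 h at 22 °C under the usual inactivation conditions, then an approximately equal activity of muscle isozyme added. Muscle activity followed for a further 3.5 h by the LDH-coupled 340 nm assay.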

[17] = biological target: T1, Pyruvate kinase PKLR; test: Drug metabolism assessed as Sprague-Dawley rat pyruvate kinase L-mediated drug conversion; assay type: ADME; summary of the method: as §4
[18] = biological target: Pyruvate kinase PKLR (Rattus norvegicus) (UniProt P12928); test: Inactivation of Sprague-Dawley rat pyruvate kinase L using PEP as substrate at 7 mM pretreated with pyruvate kinase K by spectrophotometric analysis

Chain of Pyruvate kinase PKLR (Rattus norvegicus) (P12928 whole entry): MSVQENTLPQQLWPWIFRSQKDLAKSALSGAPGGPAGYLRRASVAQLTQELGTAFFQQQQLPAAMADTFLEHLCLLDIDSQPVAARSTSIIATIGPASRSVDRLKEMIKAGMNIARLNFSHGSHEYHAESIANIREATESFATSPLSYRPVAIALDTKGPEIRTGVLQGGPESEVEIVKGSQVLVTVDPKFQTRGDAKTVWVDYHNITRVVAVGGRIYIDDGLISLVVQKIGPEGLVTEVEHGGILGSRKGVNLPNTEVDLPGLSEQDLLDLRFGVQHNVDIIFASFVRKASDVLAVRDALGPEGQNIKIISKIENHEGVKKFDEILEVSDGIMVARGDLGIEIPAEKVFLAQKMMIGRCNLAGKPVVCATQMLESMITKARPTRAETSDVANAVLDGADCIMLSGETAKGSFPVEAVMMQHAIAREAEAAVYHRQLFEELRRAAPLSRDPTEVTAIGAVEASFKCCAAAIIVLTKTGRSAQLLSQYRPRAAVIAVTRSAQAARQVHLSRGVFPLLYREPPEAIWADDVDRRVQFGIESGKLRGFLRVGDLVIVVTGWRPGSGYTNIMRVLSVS
Chain of Pyruvate kinase PKM (Rattus norvegicus) (P11980 whole entry): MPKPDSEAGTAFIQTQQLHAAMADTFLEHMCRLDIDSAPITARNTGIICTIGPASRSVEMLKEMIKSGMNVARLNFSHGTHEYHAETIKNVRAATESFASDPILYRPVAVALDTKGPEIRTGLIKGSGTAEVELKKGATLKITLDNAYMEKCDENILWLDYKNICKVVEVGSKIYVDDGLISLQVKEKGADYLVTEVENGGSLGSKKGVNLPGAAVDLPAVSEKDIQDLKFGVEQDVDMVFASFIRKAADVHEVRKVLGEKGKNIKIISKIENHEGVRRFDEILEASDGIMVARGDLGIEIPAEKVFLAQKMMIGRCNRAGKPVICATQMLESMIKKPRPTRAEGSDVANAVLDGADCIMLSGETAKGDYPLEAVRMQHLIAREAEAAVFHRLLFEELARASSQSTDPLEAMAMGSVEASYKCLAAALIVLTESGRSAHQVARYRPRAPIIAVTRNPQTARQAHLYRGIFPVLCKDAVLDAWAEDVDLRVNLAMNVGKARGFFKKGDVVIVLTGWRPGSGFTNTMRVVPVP
T1 sequence (P12928 whole entry): as the sequence (P12928 whole entry) above
Chain of Pyruvate kinase PKM (P11980 whole entry): as the sequence (P11980 whole entry) above

## O=C(CI)NCCCNc1ncnc2c1ncn2[C@@H]1O[C@H](COP(=O)(O)OP(=O)(O)O)[C@@H](O)[C@H]1O
[1]
  inhibition: inactive
[2]
  inhibition: inactive
[3]
  inhibition: inactive
[4]
  Rf: 0.55

## O=C(CI)NCCCCCCNc1ncnc2c1ncn2[C@@H]1O[C@H](COP(=O)(O)OP(=O)(O)O)[C@@H](O)[C@H]1O
[5]
  Activity: 19%
[1]
  inhibition: inactive
[2]
  inhibition: inactive
[6]
  Activity: 9%
[3]
  inhibition: inactive
[4]
  Rf: 0.65

## O=C(CI)NCCCCCNc1ncnc2c1ncn2[C@@H]1O[C@H](COP(=O)(O)OP(=O)(O)O)[C@@H](O)[C@H]1O
[5]
  Activity: 7%
[1]
  inhibition: inactive
[2]
  inhibition: inactive
[6]
  Activity: 8%
[3]
  inhibition: inactive
[4]
  Rf: 0.6

## O=C(CI)NCCNc1ncnc2c1ncn2[C@@H]1O[C@H](COP(=O)(O)OP(=O)(O)O)[C@@H](O)[C@H]1O
[1]
  inhibition: inactive
[2]
  inhibition: inactive
[3]
  inhibition: inactive
[4]
  Rf: 0.53

## O=C(CI)NCCCCCCCCNc1ncnc2c1ncn2[C@@H]1O[C@H](COP(=O)(O)OP(=O)(O)OP(=O)(O)O)[C@@H](O)[C@H]1O
[3]
  inhibition: inactive

## O=C(CI)NCCCCNc1ncnc2c1ncn2[C@@H]1O[C@H](COP(=O)(O)OP(=O)(O)O)[C@@H](O)[C@H]1O
[1]
  inhibition: inactive
[2]
  inhibition: inactive
[3]
  inhibition: inactive
[4]
  Rf: 0.58

## O=C(CI)NCCCCCCCCNc1ncnc2c1ncn2[C@@H]1O[C@H](COP(=O)(O)O)[C@@H](O)[C@H]1O
[7]
  inhibition: inactive

## O=C(CI)NCCCCCCCCNc1ncnc2c1ncn2[C@@H]1O[C@H](COP(=O)(O)OP(=O)(O)O)[C@@H](O)[C@H]1O
[5]
  Activity: 54%
[1]
  inhibition: inactive
[8]
  pKd: 1.44
[9]
  inhibition: inactive
[10]
  Drug metabolism: metabolite_notdetected
[11]
  T1/2: 23 min
[12]
  Drug metabolism: metabolite_notdetected
[13]
  Activity: 21%
[14]
  inhibition: Active
[15]
  inhibition: inactive
[16]
  inhibition: inactive
[17]
  Drug metabolism: metabolite_notdetected
[6]
  Activity: 13%
[3]
  inhibition: 80%
[4]
  Rf: 0.71
[18]
  inhibition: Active

## O=C(CI)NCCCCCCCNc1ncnc2c1ncn2[C@@H]1O[C@H](COP(=O)(O)OP(=O)(O)O)[C@@H](O)[C@H]1O
[5]
  Activity: 25%
[1]
  inhibition: inactive
[2]
  inhibition: inactive
[6]
  Activity: 12%
[3]
  inhibition: inactive
[4]
  Rf: 0.68

## CC(=O)NCCCCCCCCNc1ncnc2c1ncn2[C@@H]1O[C@H](COP(=O)(O)OP(=O)(O)O)[C@@H](O)[C@H]1O
[6]
  Activity: 9%
[3]
  inhibition: inactive
